Laboratory results taken from ChEMBL document CHEMBL2177069, “Novel peptidomimetic compounds containing redox active chalcogens and quinones as potential anticancer agents” (Eur J Med Chem, 2012).

Columns and labels:
DU-145 = assay: Cytotoxicity against human DU145 cells; assay type: functional
Saccharomyces cerevisiae [1] = assay: Growth inhibition of UFD2-deficient Saccharomyces cerevisiae YDL190C mutant at 20 ug/disc after 24 to 48 hrs by agar diffusion assay; assay type: functional; details: read-out: DIZ
Summary of the method: (§1)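 S. cerevisiae deletion mutants or wild type grown on YPD, seeded into liquid agar medium at an optical density of 0.1. 6 mm paper discs soaked with methanolic compound solution were placed on the plates and incubated at 30 °C. Growth was checked after 1 and 2 days, and the inhibition zone diameter was recorded in mm.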

Saccharomyces cerevisiae [2] = assay: Growth inhibition of COX17-deficient Saccharomyces cerevisiae YLL009C mutant at 20 ug/disc after 24 to 48 hrs by agar diffusion assay; assay type: functional; details: read-out: DIZ; summary of the method: as §1
Saccharomyces cerevisiae [3] = assay: Growth inhibition of RCK1-deficient Saccharomyces cerevisiae YGL158W mutant at 20 ug/disc after 24 to 48 hrs by agar diffusion assay; assay type: functional; details: read-out: DIZ; summary of the method: as §1
Saccharomyces cerevisiae [4] = assay: Growth inhibition of POS5-deficient Saccharomyces cerevisiae YPL188W mutant at 20 ug/disc after 24 to 48 hrs by agar diffusion assay; assay type: functional; details: read-out: DIZ; summary of the method: as §1
Saccharomyces cerevisiae [5] = assay: Growth inhibition of WSC4-deficient Saccharomyces cerevisiae YHL028W mutant at 20 ug/disc 24 to 48 hrs by agar diffusion assay; assay type: functional; details: read-out: DIZ; summary of the method: as §1
Saccharomyces cerevisiae [6] = assay: Growth inhibition of PST2-deficient Saccharomyces cerevisiae YDR032C mutant at 20 ug/disc 24 to 48 hrs by agar diffusion assay; assay type: functional; details: read-out: DIZ; summary of the method: as §1
Saccharomyces cerevisiae [7] = assay: Growth inhibition of SOD2-deficient Saccharomyces cerevisiae YHR008C mutant at 20 ug/disc 24 to 48 hrs by agar diffusion assay; assay type: functional; details: read-out: DIZ; summary of the method: as §1
Saccharomyces cerevisiae [8] = assay: Growth inhibition of wild type Saccharomyces cerevisiae BY4741 at 20 ug/disc after 24 to 48 hrs by agar diffusion assay; assay type: functional; details: read-out: DIZ; summary of the method: as §1
[9] = Cytotoxicity against human PHF cells after 24 hrs by MTT assay; assay type: cell-based
Summary of the method: (§2)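 MTT assay. Cells were seeded at 50,000 cells/mL in medium with 10% fetal calf serum and grown for two days at 37 °C, 10% CO2. Serial dilutions of compound were then added for 24 h. MTT was added (final 0.5 mg/mL) for 2 h, and the formazan was pelleted, washed, dissolved in isopropanol with 0.4% HCl and read at 590 nm. IC50 is the concentration giving 50% of untreated-control absorbance, taken from dose-response curves; mean of two parallel experiments.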

HUVEC = assay: Cytotoxicity against human HUVEC cells after 24 hrs by MTT assay; assay type: cell-based; summary of the method: as §2
A-431 = assay: Cytotoxicity against human A431 cells after 24 hrs by MTT assay; assay type: functional, cell-based; details: A-431, 24 h; summary of the method: as §2
Hs-578T = assay: Cytotoxicity against human Hs578T cells; assay type: functional
MCF7 = assay: Cytotoxicity against human MCF7 cells; assay type: functional
UO-31 = assay: Cytotoxicity against human UO31 cells; assay type: functional
PC-3 = assay: Cytotoxicity against human PC3 cells; assay type: functional
SN12C = assay: Cytotoxicity against human SN12C cells; assay type: functional
RXF 393 = assay: Cytotoxicity against human RXF393 cells; assay type: functional
NCI/ADR-RES = assay: Cytotoxicity against human NCI/ADR-RES cells; assay type: functional
OVCAR-5 = assay: Cytotoxicity against human OVCAR5 cells; assay type: functional
IGROV-1 = assay: Cytotoxicity against human IGROV1 cells; assay type: functional
UACC-62 = assay: Cytotoxicity against human UACC62 cells; assay type: functional
SK-MEL-5 = assay: Cytotoxicity against human SK-MEL-5 cells; assay type: functional
SK-MEL-28 = assay: Cytotoxicity against human SK-MEL-28 cells; assay type: functional
SK-MEL-2 = assay: Cytotoxicity against human SK-MEL-2 cells; assay type: functional
MDA-MB-435 = assay: Cytotoxicity against human MDA-MB-435 cells; assay type: functional
Malme-3M = assay: Cytotoxicity against human MALME-3M cells; assay type: functional
M14 = assay: Cytotoxicity against human M14 cells; assay type: functional
SNB-75 = assay: Cytotoxicity against human SNB75 cells; assay type: functional
SNB-19 = assay: Cytotoxicity against human SNB19 cells; assay type: functional
SF-295 = assay: Cytotoxicity against human SF295 cells; assay type: functional
SW-620 = assay: Cytotoxicity against human SW620 cells; assay type: functional
KM12 = assay: Cytotoxicity against human KM12 cells; assay type: functional
HCT-15 = assay: Cytotoxicity against human HCT15 cells; assay type: functional
NCI-H522 = assay: Cytotoxicity against human NCI-H522 cells; assay type: functional
NCI-H460 = assay: Cytotoxicity against human NCI-H460 cells; assay type: functional
HOP-92 = assay: Cytotoxicity against human HOP92 cells; assay type: functional
NCI-H226 = assay: Cytotoxicity against human NCI-H226 cells; assay type: functional
A549 = assay: Cytotoxicity against human A549 cells; assay type: functional
HOP-62 = assay: Cytotoxicity against human HOP62 cells; assay type: functional
MOLT-4 = assay: Cytotoxicity against human MOLT4 cells; assay type: functional

## CC1=C([Se]CC(OC(=O)[C@@H](CO)NC(=O)OC(C)(C)C)C(=O)NCCCCCC(=O)OCc2ccccc2)C(=O)c2ccccc2C1=O (stereo not given in full)
DU-145
  GI50: 1.82 µM
  LC50: 5.89 µM
DU-145; read-out: pTGI (converted)
  TGI: 3.24 µM
Saccharomyces cerevisiae [1]
  zone of inhibition at 20 µg/disc: 0 mm
Saccharomyces cerevisiae [2]
  zone of inhibition at 20 µg/disc: 0 mm
Saccharomyces cerevisiae [3]
  zone of inhibition at 20 µg/disc: 0 mm
Saccharomyces cerevisiae [4]
  zone of inhibition at 20 µg/disc: 0 mm
Saccharomyces cerevisiae [5]
  zone of inhibition at 20 µg/disc: 0 mm
Saccharomyces cerevisiae [6]
  zone of inhibition at 20 µg/disc: 15 mm
Saccharomyces cerevisiae [7]
  zone of inhibition at 20 µg/disc: 11 mm
Saccharomyces cerevisiae [8]
  zone of inhibition at 20 µg/disc: 0 mm
[9]
  IC50: 27 µM
HUVEC
  IC50: 35 µM
A-431
  IC50: 4 µM
Hs-578T
  GI50: 2 µM
  LC50: > 100 µM
Hs-578T; read-out: pTGI (converted)
  TGI: 4.68 µM
MCF7
  GI50: 1.62 µM
  LC50: 7.08 µM
MCF7; read-out: pTGI (converted)
  TGI: 3.39 µM
UO-31
  GI50: 1.55 µM
  LC50: 5.89 µM
UO-31; read-out: pTGI (converted)
  TGI: 3.02 µM
PC-3
  GI50: 1.23 µM
  LC50: 5.37 µM
PC-3; read-out: pTGI (converted)
  TGI: 2.57 µM
SN12C
  GI50: 1.95 µM
  LC50: 6.61 µM
SN12C; read-out: pTGI (converted)
  TGI: 3.63 µM
RXF 393
  GI50: 2.69 µM
  LC50: 6.46 µM
RXF 393; read-out: pTGI (converted)
  TGI: 4.17 µM
NCI/ADR-RES
  GI50: 2.04 µM
NCI/ADR-RES; read-out: pTGI (converted)
  TGI: 3.89 µM
OVCAR-5
  GI50: 2.09 µM
  LC50: 6.31 µM
OVCAR-5; read-out: pTGI (converted)
  TGI: 3.63 µM
IGROV-1
  GI50: 1.78 µM
  LC50 (concentration killing 50% of cells): 6.31 µM
IGROV-1; read-out: pTGI (converted)
  TGI: 3.39 µM
UACC-62
  GI50: 1.7 µM
  LC50: 5.62 µM
UACC-62; read-out: pTGI (converted)
  TGI: 3.09 µM
SK-MEL-5
  GI50: 1.58 µM
  LC50: 5.5 µM
SK-MEL-5; read-out: pTGI (converted)
  TGI: 2.95 µM
SK-MEL-28
  GI50: 1.78 µM
  LC50: 5.75 µM
SK-MEL-28; read-out: pTGI (converted)
  TGI: 3.24 µM
SK-MEL-2
  GI50: 2.24 µM
  LC50: 7.41 µM
SK-MEL-2; read-out: pTGI (converted)
  TGI: 4.07 µM
MDA-MB-435
  GI50: 1.78 µM
  LC50: 6.76 µM
MDA-MB-435; read-out: pTGI (converted)
  TGI: 3.47 µM
Malme-3M
  GI50: 2.09 µM
  LC50: 7.08 µM
Malme-3M; read-out: pTGI (converted)
  TGI: 3.8 µM
M14
  GI50: 1.78 µM
  LC50: 6.03 µM
M14; read-out: pTGI (converted)
  TGI: 3.31 µM
SNB-75
  GI50: 1.29 µM
  LC50: 5.01 µM
SNB-75; read-out: pTGI (converted)
  TGI: 2.57 µM
SNB-19
  GI50: 0.776 µM
  LC50: 5.01 µM
SNB-19; read-out: pTGI (converted)
  TGI: 2.14 µM
SF-295
  GI50: 0.324 µM
  LC50: 30.9 µM
SF-295; read-out: pTGI (converted)
  TGI: 1.51 µM
SW-620
  GI50: 1.74 µM
  LC50: 6.17 µM
SW-620; read-out: pTGI (converted)
  TGI: 3.24 µM
KM12
  GI50: 1.51 µM
  LC50: 5.5 µM
KM12; read-out: pTGI (converted)
  TGI: 2.88 µM
HCT-15
  GI50: 1.95 µM
  LC50: 7.41 µM
HCT-15; read-out: pTGI (converted)
  TGI: 3.8 µM
NCI-H522
  GI50: 2 µM
  LC50: 6.03 µM
NCI-H522; read-out: pTGI (converted)
  TGI: 3.47 µM
NCI-H460
  GI50: 0.457 µM
  LC50: 5.37 µM
NCI-H460; read-out: pTGI (converted)
  TGI: 1.62 µM
HOP-92
  GI50: 1.86 µM
  LC50 (50% lethal concentration): 5.89 µM
HOP-92; read-out: pTGI (converted)
  TGI: 3.31 µM
NCI-H226
  GI50: 2.24 µM
NCI-H226; read-out: pLC50 (the source's name) (converted)
  CC50: 8.71 µM
NCI-H226; read-out: pTGI (converted)
  TGI: 4.37 µM
A549
  GI50: 1.38 µM
  LC50: 6.92 µM
A549; read-out: pTGI (converted)
  TGI: 3.09 µM
HOP-62
  GI50: 0.417 µM
  LC50: 4.79 µM
HOP-62; read-out: pTGI (converted)
  TGI: 1.74 µM
MOLT-4
  GI50: 1.38 µM
  LC50: > 100 µM
MOLT-4; read-out: pTGI (converted)
  TGI: 4.9 µM
